Data on three compounds can be found in ChEMBL document CHEMBL6115053, “Optimization and Characterization of N-Acetamide Indoles as Antimalarials That Target PfATP4” (J Med Chem, 2025).

In brackets after ≈: the same amount, converted by molar mass. Activity calls are given as the source filed them. The rule behind the calls is not given here.

The term logD denotes lipophilicity at a set pH, counting ionised and neutral species. What is called CC50 is the concentration that lowers cell viability or growth by half. One may read the EC50 as the midpoint of the concentration-response curve. By IC50 is commonly meant the concentration that inhibits the measured activity by half. One may read the solubility (kinetic) as solubility judged after dilution from a stock solution rather than from solid.

Data set [1] is described as follows: Lipophilicity, logD of compound at pH 7.4 by shake-flask method. It is filed as physicochemical. The settings on record: buffer.
Data set [2] deals with Plasmodium falciparum. The experiment in a line: Antiplasmodial activity against Plasmodium falciparum Dd2-B2 assessed as reduction in recrudescence measured for 42 days by flow cytometry. It counts as functional, organism-based. Particulars: time 42.0 day. (In general: In flow cytometry, cells or beads pass a laser one at a time.)
For data set [3], the system named is Plasmodium falciparum. As to the kind of experiment: Antiplasmodial activity against Plasmodium falciparum Dd2-B2 assessed as parasite clearance at 3 times IC90 incubated for 42 days by flow cytometry analysis. Particulars: time 42.0 day. It is filed as functional, organism-based.
Another data set has as its system HepG2. The experiment in a line: Cytotoxicity against human HepG2 cells assessed as inhibition of cell growth incubated for 48 hrs by celltiterglo assay. The settings on record: hepg2, 48 h. It is filed as toxicity, cell-based. In general terms: ATP-based viability assays read luminescence as a measure of living cells.
Data set [4] deals with Plasmodium falciparum. As to the kind of experiment: Antiplasmodial activity against asexual Plasmodium falciparum 3D7 infected in human […] cells assessed as reduction in parasite growth measured for 72 hrs by LDH assay. It counts as functional, organism-based. The settings on record: 3D7, 72 h.
In data set [5] the test system is Plasmodium falciparum. As to the kind of experiment: Antiplasmodial activity against N-(2,6-difluorophenyl)-2-(6-(5-methyl-1,3,4-oxadiazol-2-yl)-1H-indol-1-yl)acetamide-resistant Plasmodium falciparum Dd2 harboring plasmodium falciparum ATP4 F156L mutant by SYBR green staining based analysis. It is filed as functional, organism-based.
Data set [6] relates to Plasmodium falciparum. The experiment in a line: Antiplasmodial activity against W454-resistant population 1 Plasmodium falciparum 3D7 harboring Plasmodium falciparum ATP4 L928F mutant by LDH assay. It is filed as functional, organism-based.
For data set [7], the system named is Plasmodium falciparum. As to the kind of experiment: Antiplasmodial activity against Plasmodium falciparum 3D7 infected in RBC assessed as reduction in extracellular parasite growth at 0.03 uM measured for 8 hrs by Giemsa-staining based microscopic analysis. It is filed as functional. Also noted: scale not given: the % may be the effect or the level left. In short, it runs like this:
(§1)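 Giemsa-stained thin smears were read at 8 h and the percentages of extracellular and intracellular parasites counted, compared with untreated parasites at 0 h.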

Data set [8] has as its system Plasmodium falciparum. As to the kind of experiment: Antiplasmodial activity against Plasmodium falciparum Dd2-B2 assessed as parasite clearance at 3 times IC90 incubated for 5 days. It counts as functional, organism-based. The settings on record: time 5.0 day.
The test system of data set [9] is Plasmodium falciparum. The experiment in a line: Antiplasmodial activity against Plasmodium falciparum 3D7 harboring Plasmodium falciparum ATP4 […] mutant by SYBR green staining based flow cytometry analysis. It counts as functional, organism-based.
Data set [10] relates to Plasmodium falciparum. As to the kind of experiment: Antiplasmodial activity against W454-resistant population 2 Plasmodium falciparum 3D7 harboring Plasmodium falciparum ATP4 L928F mutant by LDH assay. It is filed as functional, organism-based.
The test system of data set [11] is Plasmodium falciparum. The experiment in a line: Antiplasmodial activity against Plasmodium falciparum 3D7 infected in human […] cells incubated for 72 hrs. It counts as functional, organism-based. Particulars: 3D7, 72 h.
In data set [12] the test system is Plasmodium falciparum. The experiment in a line: Antimalarial activity against Plasmodium falciparum NF54 infected assessed as inhibition of female gamete formation incubated for 48 hrs by automated bright field microscopic analysis. It counts as functional, organism-based. Particulars: NF54, 48 h.
The test system of data set [13] is Plasmodium falciparum. The experiment in a line: Antiplasmodial activity against N-(2,6-difluorophenyl)-2-(6-(5-methyl-1,3,4-oxadiazol-2-yl)-1H-indol-1-yl)acetamide-resistant Plasmodium falciparum Dd2 harboring plasmodium falciparum ATP4 D425E mutant by SYBR green staining based analysis. It is filed as functional, organism-based.
Data set [14] deals with Plasmodium falciparum. The experiment in a line: Antiplasmodial activity against N-(2,6-difluorophenyl)-2-(6-(5-methyl-1,3,4-oxadiazol-2-yl)-1H-indol-1-yl)acetamide-resistant Plasmodium falciparum Dd2 harbouring ATP4 genome with 2.8 fold CNV by SYBR green staining based analysis. It is filed as functional, organism-based.
Data set [15] relates to Plasmodium falciparum. The experiment in a line: Antiplasmodial activity against Plasmodium falciparum Dd2-B2. It counts as functional, organism-based.
Data set [16] has as its system Plasmodium falciparum. As to the kind of experiment: Antiplasmodial activity against multidrug-resistant Plasmodium falciparum Dd2 harboring plasmodium falciparum ATP4 G358S mutant by SYBR green staining based analysis. It counts as functional, organism-based.
Data set [17] has as its system Plasmodium falciparum. The experiment in a line: Antiplasmodial activity against asexual blood stage Plasmodium falciparum Dd2-B2 assessed as parasite recrudescence by measuring minimum inoculum of resistance measured for 40 days by flow cytometry. It is filed as functional. The settings on record: time 40 day.
Data set [18] can be described thus: Metabolic stability in mouse liver microsome assessed as intrinsic clearance. It counts as ADME. The settings on record: microsomes. A general note: Microsomes from liver hold many membrane-bound enzymes, among them those of drug oxidation.
In data set [19] the test system is Plasmodium falciparum. As to the kind of experiment: Antiplasmodial activity against Plasmodium falciparum 3D7 infected in RBC assessed as reduction in parasite growth measured for 8 hrs by Giemsa-staining based microscopic analysis. It counts as functional, organism-based. In short, it runs like this:
as §1

Data set [20] deals with Plasmodium falciparum. As to the kind of experiment: Antiplasmodial activity against W454-resistant population 3 Plasmodium falciparum 3D7 harboring Plasmodium falciparum ATP4 L928F mutant by LDH assay. It is filed as functional, organism-based.
The test system of data set [21] is Plasmodium falciparum. The experiment in a line: Antiplasmodial activity against multidrug-resistant Plasmodium falciparum Dd2 harboring plasmodium falciparum ATP4 I398F/P990R/D1247Y mutant by SYBR green staining based analysis. It counts as functional, organism-based.
The subject of data set [22] is Plasmodium falciparum. As to the kind of experiment: Antimalarial activity against Plasmodium falciparum NF54 infected assessed as inhibition of male gamete formation incubated for 48 hrs by automated bright field microscopic analysis. It counts as functional, organism-based. The settings on record: NF54, 48 h.
Data set [23] in a line: Metabolic stability in rat hepatocyte […] assessed as intrinsic clearance measured per 10^6 cells. It is filed as ADME, cell-based. The settings on record: hepatocytes.
Data set [24] can be described thus: Aqueous solubility in PBS buffer at pH 7.4. It counts as physicochemical.
The nature of data set [25]: Metabolic stability in human liver microsome assessed as intrinsic clearance. It is filed as ADME. The settings on record: microsomes.
Data set [26] has as its system Plasmodium falciparum. The experiment in a line: Antiplasmodial activity against Plasmodium falciparum 3D7 infected in RBC assessed as reduction in extracellular parasite growth at 0.7 µM measured for 8 hrs by Giemsa-staining based microscopic analysis. Also noted: scale not given: the % may be the effect or the level left.
Data set [27] has as its system Plasmodium falciparum. As to the kind of experiment: Antiplasmodial activity against Plasmodium falciparum 3D7 infected in RBC assessed as reduction in deoxythymidine triphosphate level at 20 nM incubated for 5 hrs by LC-MS analysis. It is filed as functional, organism-based.
Data set [28] relates to Plasmodium falciparum. As to the kind of experiment: Antiplasmodial activity against Plasmodium falciparum 3D7 infected in RBC assessed as reduction in deoxythymidine diphosphate level at 20 nM incubated for 5 hrs by LC-MS analysis. It is filed as functional, organism-based.
Data set [29] has as its system Plasmodium falciparum. The experiment in a line: Antiplasmodial activity against Plasmodium falciparum 3D7 infected in RBC assessed as reduction in deoxycytidine monophosphate level at 20 nM incubated for 5 hrs by LC-MS analysis. It is filed as functional, organism-based.
Data set [30] relates to Plasmodium falciparum. The experiment in a line: Antiplasmodial activity against Plasmodium falciparum 3D7 infected in RBC assessed as reduction in nucleotide level at 20 nM incubated for 5 hrs by LC-MS analysis. It is filed as functional, organism-based.
Data set [31] deals with Plasmodium falciparum. The experiment in a line: Antiplasmodial activity against Plasmodium falciparum 3D7 infected in RBC assessed as reduction in extracellular parasite growth at 6.7 nM measured for 8 hrs by Giemsa-staining based microscopic analysis. It counts as functional. Also noted: scale not given: the % may be the effect or the level left. The gist of the method: as §1

Data set [32] relates to Plasmodium falciparum. As to the kind of experiment: Antiplasmodial activity against Plasmodium falciparum 3D7 infected in RBC assessed as reduction in pyrimidine-deoxyribonucleotides level at 20 nM incubated for 5 hrs by LC-MS analysis. It counts as functional, organism-based.

For the compound `COc1cc(NC(=O)Cn2ccc3cc(F)c(-c4cnn(C)c4)cc32)cc(OC)c1OC`, the log distribution coefficient (logD) in [1] is 3.2. Moreover, the result with Plasmodium falciparum [2], with Plasmodium falciparum [3], in the data set with Plasmodium falciparum [8], in the data set with Plasmodium falciparum [9] and with Plasmodium falciparum [19] was Active. The cytotoxic concentration (CC50) with HepG2 was greater than 40000 nM. Moreover, the EC50 in the data set with Plasmodium falciparum [4] was determined as 7 nM; with Plasmodium falciparum [5] it was 40 nM; with Plasmodium falciparum [6], 47 nM; in the data set on Plasmodium falciparum [10], 44 nM; with Plasmodium falciparum [11], 4 nM; with Plasmodium falciparum [12], 180 nM. Also, the EC50 in the data set with Plasmodium falciparum [13] turned out to be 19 nM; in the data set with Plasmodium falciparum [14] it was 23 nM; with Plasmodium falciparum [16] it was 42 nM; in the data set on Plasmodium falciparum [20] it was 44 nM; in the data set on Plasmodium falciparum [21], 10 nM; in the data set on Plasmodium falciparum [22], 190 nM. The Activity in the data set with Plasmodium falciparum [7] was roughly 24%. This compound registered a concentration for half-maximal inhibition (IC50) in the data set with Plasmodium falciparum [15] of 17.3 nM. Further, in the data set on Plasmodium falciparum [17], the log10MIR amounted to 8.7. The “intrinsic clearance (CLint)” value in [18] was determined as 90 µL/min/mg; in data set [23] it was 1.9 uL/min/10^6 cells; in data set [25], 69 µL/min/mg. The same compound yielded a kinetic solubility in data set [24] of 2.7 µM (≈ 1.18 µg/mL).
`N#Cc1cc(NC(=O)[C@H]2c3ccccc3C(=O)N(CC(F)(F)F)[C@@H]2c2cccnc2)ccc1F` [SJ-733]: the 50% effective concentration (EC50) is 579 nM with Plasmodium falciparum [6]; 537 nM in the data set with Plasmodium falciparum [10]; 61 nM in the data set with Plasmodium falciparum [11]; greater than 10000 nM in the data set on Plasmodium falciparum [16]; 533 nM in the data set with Plasmodium falciparum [20]; 95 nM in the data set on Plasmodium falciparum [21]. In addition, the Activity in the data set on Plasmodium falciparum [26] is reported as roughly 24%.
On to `C[C@H]1Cc2c([nH]c3cc(Cl)c(F)cc23)[C@@]2(N1)C(=O)Nc1ccc(Cl)cc12` [CIPARGAMIN], for which the result in the data set on Plasmodium falciparum [27], with Plasmodium falciparum [28], in the data set on Plasmodium falciparum [29], in the data set on Plasmodium falciparum [30] and with Plasmodium falciparum [32] was inactive. For the same compound, the half-maximal effective concentration (EC50) with Plasmodium falciparum [5] is 3 nM; with Plasmodium falciparum [6], less than 2 nM; in the data set on Plasmodium falciparum [10], less than 2 nM; in the data set on Plasmodium falciparum [11] it was 1 nM; in the data set with Plasmodium falciparum [13], 2 nM; with Plasmodium falciparum [14], 4 nM. Moreover, the values for the 50% effective concentration (EC50) with Plasmodium falciparum [16], with Plasmodium falciparum [20] and with Plasmodium falciparum [21] were greater than 100 nM, 2 nM and 4 nM, respectively. Moreover, the Activity with Plasmodium falciparum [31] is on record as roughly 24%.
